Assay results published in ChEMBL document CHEMBL3351225, “Design, synthesis, and structure-activity and structure-pharmacokinetic relationship studies of novel [6,6,5] tricyclic fused oxazolidinones leading to the discovery of a potent, selective, and orally bioavailable FXa inhibitor” (J Med Chem, 2014).

Experiments:
[1] = Elimination half life in Sprague-Dawley rat at 10 mg/kg, po; format: ADME, organism-based; parameters: dose 10 mg/kg, route oral; conditions: in vivo, read-out: beta t1/2 (converted)
Method in brief: (§1)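 Male Sprague-Dawley rats, 200−220 g, four per group. Vehicle was 5% DMSO + 5% Tween-80 in 90% saline. The reference drug was given in 10% DMSO + 10% Tween-80 + 80% PEG400 (40% solution in saline). Serial retrobulbar vein samples were quantified by LC-MS. Parameters came from noncompartmental analysis of mean plasma concentrations.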

[2] = AUC (0 to infinity) in Sprague-Dawley rat at 10 mg/kg, po; format: ADME, organism-based; parameters: time infinity, dose 10 mg/kg, route oral; conditions: plasma; method in brief: as §1
Plasma [3] = assay: Anticoagulant activity in citrated rabbit plasma assessed as drug concentration required to double plasma clotting time preincubated for 10 mins at 37 degC by coagulometry; format: functional, Oryctolagus cuniculus
Method in brief: (§2)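 Test compound or DMSO added to citrated rabbit plasma (3.8% sodium citrate, 10:90 v/v) and preincubated 10 min at 37 °C. PT and aPTT clotting times measured on a coagulometer with commercial kits. Activity expressed as the concentration needed to double plasma clotting time (CT2, μM).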

[4] = AUC (0 to infinity) in Sprague-Dawley rat at 3 mg/kg, iv; format: ADME, organism-based; parameters: time infinity, dose 3 mg/kg, route intravenous; conditions: plasma; method in brief: as §1
Coagulation factor VII = target: T1, Coagulation factor VII (Homo sapiens, UniProt P08709); assay: Inhibition of human factor 7a using S-2366 chromogenic substrate
T1 sequence (P08709 whole entry): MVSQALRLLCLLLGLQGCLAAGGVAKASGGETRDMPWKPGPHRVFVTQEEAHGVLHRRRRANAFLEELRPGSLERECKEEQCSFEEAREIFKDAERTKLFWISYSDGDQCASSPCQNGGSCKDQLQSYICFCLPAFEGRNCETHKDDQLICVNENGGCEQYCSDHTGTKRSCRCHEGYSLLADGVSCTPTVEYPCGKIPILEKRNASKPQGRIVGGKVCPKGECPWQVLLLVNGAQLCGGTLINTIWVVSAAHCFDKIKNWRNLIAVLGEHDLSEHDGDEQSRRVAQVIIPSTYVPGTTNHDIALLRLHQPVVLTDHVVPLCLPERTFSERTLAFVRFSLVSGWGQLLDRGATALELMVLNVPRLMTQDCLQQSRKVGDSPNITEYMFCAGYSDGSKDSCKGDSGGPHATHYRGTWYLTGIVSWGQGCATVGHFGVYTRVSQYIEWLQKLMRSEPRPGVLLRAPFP
Method in brief: (§3)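 Human enzyme and inhibitor were premixed and preincubated, then the chromogenic substrate was added. Substrate levels: 300 μM S-2765 (FXa, trypsin); 200 μM S-2366 (FIIa); 2 mM S-2366 (FVIIa, FXIa). pNA release was monitored continuously at 405 nm for 20 min at 37 °C. IC50 was obtained by nonlinear regression.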

Plasma [5] = assay: Anticoagulant activity in citrated rabbit plasma assessed as activated partial thromboplastin time preincubated for 10 mins at 37 degC by coagulometry; format: functional, Oryctolagus cuniculus; method in brief: as §2
[6] = Plasma clearance in Sprague-Dawley rat at 3 mg/kg, iv; format: ADME, organism-based; parameters: dose 3 mg/kg, route intravenous; method in brief: as §1
[7] = Oral bioavailability in Sprague-Dawley rat at 10 mg/kg; format: ADME, organism-based; conditions: in vivo; method in brief: as §1
Prothrombin = Prothrombin (Homo sapiens, UniProt P00734); assay: Inhibition of human factor 2a using L-pyro-Glu-Pro-ArgpNA, S-2366 chromogenic substrate; method in brief: as §3
[8] = Elimination half life in Sprague-Dawley rat at 3 mg/kg, iv; format: ADME, organism-based; parameters: dose 3 mg/kg, route intravenous; conditions: in vivo, read-out: beta t1/2 (converted); method in brief: as §1
[9] = Cmax in Sprague-Dawley rat at 10 mg/kg, po; format: ADME, organism-based; parameters: dose 10 mg/kg, route oral; conditions: in vivo; method in brief: as §1
Coagulation factor XI = Coagulation factor XI (Homo sapiens, UniProt P03951); assay: Inhibition of human factor 11a using S-2366 chromogenic substrate; method in brief: as §3
Coagulation factor XI, sequence (P03951 19-387 limits assumed): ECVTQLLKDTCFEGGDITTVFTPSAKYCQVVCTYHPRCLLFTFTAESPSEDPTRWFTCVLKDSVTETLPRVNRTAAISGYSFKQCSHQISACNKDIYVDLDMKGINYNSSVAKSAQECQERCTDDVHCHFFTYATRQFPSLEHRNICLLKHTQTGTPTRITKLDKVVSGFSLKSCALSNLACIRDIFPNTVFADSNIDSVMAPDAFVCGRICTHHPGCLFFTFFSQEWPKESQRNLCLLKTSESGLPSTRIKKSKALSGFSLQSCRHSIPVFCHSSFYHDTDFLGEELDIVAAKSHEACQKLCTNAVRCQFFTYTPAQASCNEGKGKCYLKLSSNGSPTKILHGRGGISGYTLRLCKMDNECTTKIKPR
Coagulation factor XI, sequence (P03951 388-625 limits assumed): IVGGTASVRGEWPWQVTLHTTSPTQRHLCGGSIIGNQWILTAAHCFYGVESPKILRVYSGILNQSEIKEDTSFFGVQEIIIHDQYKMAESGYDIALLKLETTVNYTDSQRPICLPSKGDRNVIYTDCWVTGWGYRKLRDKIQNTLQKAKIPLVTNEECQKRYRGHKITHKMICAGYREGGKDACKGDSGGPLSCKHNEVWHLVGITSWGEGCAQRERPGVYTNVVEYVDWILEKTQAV

Coagulation factor X = Coagulation factor X (Homo sapiens, UniProt P00742); assay: Inhibition of human factor 10a using N-Z-D-Arg-Gly-Arg-pNA, S-2765 chromogenic substrate
Coagulation factor X, sequence (P00742 41-179 limits assumed): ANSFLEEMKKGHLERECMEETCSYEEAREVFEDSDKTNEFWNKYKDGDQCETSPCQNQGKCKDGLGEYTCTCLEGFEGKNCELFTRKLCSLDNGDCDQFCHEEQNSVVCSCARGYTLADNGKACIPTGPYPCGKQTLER
Coagulation factor X, sequence (P00742 235-488 limits assumed): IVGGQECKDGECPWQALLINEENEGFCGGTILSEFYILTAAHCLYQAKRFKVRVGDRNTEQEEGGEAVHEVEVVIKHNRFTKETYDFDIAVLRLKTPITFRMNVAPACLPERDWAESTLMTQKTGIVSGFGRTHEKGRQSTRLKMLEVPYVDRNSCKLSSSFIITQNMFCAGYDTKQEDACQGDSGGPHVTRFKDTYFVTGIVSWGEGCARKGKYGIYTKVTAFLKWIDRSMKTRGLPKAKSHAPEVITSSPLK

Coagulation factor IX = Coagulation factor IX (Homo sapiens, UniProt P00740); assay: Inhibition of human factor 9a using CH3SO2-(D)CHG Gly-Arg-pNA, Biophen-CS51 chromogenic substrate
Coagulation factor IX, sequence (P00740 47-191 limits assumed): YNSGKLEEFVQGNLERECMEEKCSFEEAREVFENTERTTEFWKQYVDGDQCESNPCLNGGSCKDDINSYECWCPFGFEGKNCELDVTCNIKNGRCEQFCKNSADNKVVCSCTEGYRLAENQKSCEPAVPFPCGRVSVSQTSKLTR
Coagulation factor IX, sequence (P00740 227-461 limits assumed): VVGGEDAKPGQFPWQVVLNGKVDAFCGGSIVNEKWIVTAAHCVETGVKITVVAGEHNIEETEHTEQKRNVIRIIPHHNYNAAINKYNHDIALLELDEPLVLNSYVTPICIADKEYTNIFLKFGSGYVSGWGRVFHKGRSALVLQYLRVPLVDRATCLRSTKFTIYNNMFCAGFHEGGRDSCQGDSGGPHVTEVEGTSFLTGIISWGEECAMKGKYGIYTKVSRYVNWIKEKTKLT

[10] = Tmax in Sprague-Dawley rat at 10 mg/kg, po; format: ADME, organism-based; parameters: dose 10 mg/kg, route oral; conditions: in vivo; method in brief: as §1
Trypsin = Trypsin (Homo sapiens, UniProt P07477+P07478+P35030); assay: Inhibition of human trypsin using N-Z-D-Arg-Gly-Arg-pNA, S-2765 chromogenic substrate; format: protein assay; method in brief: as §3
[11] = Volume of distribution at steady state in Sprague-Dawley rat at 3 mg/kg, iv; format: ADME, organism-based; parameters: dose 3 mg/kg, route intravenous; conditions: in vivo, read-out: Vdss; method in brief: as §1
[12] = Elimination half life in Sprague-Dawley rat at 3 mg/kg, po; format: ADME, organism-based; parameters: dose 3 mg/kg, route oral; conditions: in vivo, read-out: beta t1/2 (converted)
Rattus norvegicus [13] = assay: Antithrombotic activity in rat model of FeCl3-induced venous thrombosis assessed as reduction in thrombus formation dosed orally 60 mins before thrombus formation; conditions: po
[14] = Elimination half life in Beagle dog at 0.5 mg/kg, iv; format: ADME, organism-based, Canis lupus familiaris; parameters: dose 0.5 mg/kg, route intravenous; conditions: in vivo
Method in brief: (§4)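 Male dogs, three per group. Dosed orally at 1 mg/kg or by intravenous infusion at 0.5 mg/kg. Vehicle was 5% DMSO + 5% Tween-80 in 90% saline, or 10% DMSO + 10% Tween-80 + 80% PEG400 for the reference drug. Foreleg blood samples were quantified by LC-MS. Parameters came from noncompartmental analysis of mean plasma concentrations.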

[15] = Oral bioavailability in Beagle dog at 1 mg/kg; format: ADME, organism-based, Canis lupus familiaris; conditions: in vivo; method in brief: as §4
[16] = Volume of distribution at steady state in Beagle dog at 0.5 mg/kg, iv; format: ADME, organism-based, Canis lupus familiaris; parameters: dose 0.5 mg/kg, route intravenous; conditions: in vivo, read-out: Vdss; method in brief: as §4
[17] = Plasma clearance in Beagle dog at 0.5 mg/kg, iv; format: ADME, organism-based, Canis lupus familiaris; parameters: dose 0.5 mg/kg, route intravenous; method in brief: as §4
Rattus norvegicus [18] = assay: Antithrombotic activity in rat model of arteriovenous shunt-induced thrombosis assessed as reduction in thrombus formation dosed orally 60 mins before shunt opening; conditions: po
[19] = Cmax in Sprague-Dawley rat at 3 mg/kg, po; format: ADME, organism-based; parameters: dose 3 mg/kg, route oral; conditions: in vivo
[20] = AUC (0 to infinity) in Sprague-Dawley rat at 3 mg/kg, po; format: ADME, organism-based; parameters: time infinity, dose 3 mg/kg, route oral; conditions: plasma
[21] = AUC (0 to infinity) in Beagle dog at 1 mg/kg, po; format: ADME, organism-based, Canis lupus familiaris; parameters: time infinity, dose 1 mg/kg, route oral; conditions: plasma; method in brief: as §4
[22] = Oral bioavailability in Sprague-Dawley rat at 3 mg/kg; format: ADME, organism-based; conditions: in vivo
[23] = AUC (0 to infinity) in Beagle dog at 0.5 mg/kg, iv; format: ADME, organism-based, Canis lupus familiaris; parameters: time infinity, dose 0.5 mg/kg, route intravenous; conditions: plasma; method in brief: as §4
[24] = Tmax in Beagle dog at 1 mg/kg, po; format: ADME, organism-based, Canis lupus familiaris; parameters: dose 1 mg/kg, route oral; conditions: in vivo; method in brief: as §4
Rattus norvegicus [25] = assay: Induction of tail bleeding in rat assessed as prolongation of bleeding time dosed orally 60 mins before surgery; format: organism-based; conditions: in vivo, po, 1 h
Method in brief: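 Anesthetized rats were dosed orally with compound suspended in 0.5% CMC-Na, or vehicle, 60 min before the tail was transected 4 mm from the tip. The tail was immersed vertically in saline at 37 °C. Bleeding time was taken as the point when flow ceased for >30 s, with a 30 min maximum.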

[26] = Tmax in Sprague-Dawley rat at 3 mg/kg, po; format: ADME, organism-based; parameters: dose 3 mg/kg, route oral; conditions: in vivo
[27] = Cmax in Beagle dog at 1 mg/kg, po; format: ADME, organism-based, Canis lupus familiaris; parameters: dose 1 mg/kg, route oral; conditions: in vivo; method in brief: as §4
[28] = Elimination half life in Beagle dog at 1 mg/kg, po; format: ADME, organism-based, Canis lupus familiaris; parameters: dose 1 mg/kg, route oral; conditions: in vivo; method in brief: as §4

## O=C(NC[C@@H]1OC(=O)N2c3ccc(N4CCOCC4=O)cc3NC[C@@H]12)c1ccc(Cl)s1
[1]
  half-life: 1.52 h
[2]
  AUC(0-inf): 1350 ng·h/mL
Plasma [3]
  Activity: 0.48 µM
[4]
  AUC(0-inf): 5700 ng·h/mL
Coagulation factor VII
  IC50: > 100 µM
Plasma [5]
  2aPTT: 0.43 µM
[6]
  clearance: 9.22 mL/min/kg
[7]
  bioavailability: 6.8%
Prothrombin
  IC50: > 100 µM
[8]
  half-life: 0.86 h
[9]
  Cmax: 565 ng/mL
Coagulation factor XI
  IC50: > 100 µM
Coagulation factor X
  IC50: 0.00506 µM
Coagulation factor IX
  IC50: > 100 µM
[10]
  Tmax: 0.44 h
Trypsin
  IC50: > 100 µM
[11]
  Vd: 0.199 L/kg

## O=C(NC[C@H]1CN(c2ccc(N3CCOCC3=O)cc2)C(=O)O1)c1ccc(Cl)s1 [RIVAROXABAN]
[12]
  half-life: 2.9 h
Rattus norvegicus [13]
  ED50: 4.86 mg/kg
[14]
  half-life: 2.4 h
Plasma [3]
  Activity: 0.4 µM
[4]
  AUC(0-inf): 9980 ng·h/mL
[15]
  bioavailability: 68%
Plasma [5]
  2aPTT: 0.32 µM
[16]
  Vd: 2.8 L/kg
[17]
  clearance: 10 mL/min/kg
Rattus norvegicus [18]
  ED50: 3.72 mg/kg
[19]
  Cmax: 850 ng/mL
[6]
  clearance: 5.05 mL/min/kg
[20]
  AUC(0-inf): 2260 ng·h/mL
[8]
  half-life: 1.27 h
[21]
  AUC(0-inf): 1000 ng·h/mL
[22]
  bioavailability: 21.3%
[23]
  AUC(0-inf): 916 ng·h/mL
[24]
  Tmax: 0.7 h
Rattus norvegicus [25]
  Activity: Dose-dependent effect
[26]
  Tmax: 0.88 h
[27]
  Cmax: 333 ng/mL
[28]
  half-life: 1.8 h
[11]
  Vd: 0.19 L/kg
